ChEMBL document CHEMBL1166003, “Triterpene glycosides from Curculigo orchioides and their cytotoxic activity” (J Nat Prod, 2010)
Calls of active or inactive are those of the source. The calls are words filed in the database; no cut-off is given here.

What was measured:
HL-60 [1] = experiment: Cytotoxicity against human HL60 cells at 20 uM after 72 hrs by MTT assay; format: functional, cell-based
HL-60 [2] = experiment: Cytotoxicity against human HL60 cells after 72 hrs by MTT assay; format: functional, cell-based; settings: HL-60, 72 h
Summary of the method: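 HL-60 (JCRB 0085) kept in RPMI 1640 with 10% heat-inactivated FBS, penicillin/streptomycin, 37 °C, 5% CO2. Seeded at 4 × 10^4 cells/mL, preincubated 24 h, then dosed from EtOH-H2O (1:1) to final 0.01-20 µg/mL; vehicle-only controls. After 72 h, modified MTT read-out: MTT 4 h, centrifugation, formazan dissolved in DMSO, A550. Triplicate; IC50 taken as 50% reduction of viable cells.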

MKN-7 = experiment: Growth inhibition of human MKN7 cells after 48 hrs by SRB assay; format: functional; settings: MKN-7, 48 h
Summary of the method: (§1)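 Part of a 39-line human cancer cell panel, run by a modified NCI method. Cells were plated at suitable density in RPMI 1640 with 5% FBS and left to attach overnight before compound addition. Read-out was GI50.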

U-251 = experiment: Growth inhibition of human U251 cells after 48 hrs by SRB assay; format: functional; settings: U-251, 48 h; summary of the method: as §1
HCC 2998 = experiment: Growth inhibition of human HCC2998 cells after 48 hrs by SRB assay; format: functional; settings: HCC 2998, 48 h; summary of the method: as §1
HCT-15 = experiment: Growth inhibition of human HCT15 cells after 48 hrs by SRB assay; format: functional; settings: HCT-15, 48 h; summary of the method: as §1
St-4 = experiment: Growth inhibition of human St-4 cells after 48 hrs by SRB assay; format: functional; settings: St-4, 48 h; summary of the method: as §1
MDA-MB-231 = experiment: Growth inhibition of human MDA-MB-231 cells after 48 hrs by SRB assay; format: functional; settings: MDA-MB-231, 48 h; summary of the method: as §1
OVCAR-8 = experiment: Growth inhibition of human OVCAR8 cells after 48 hrs by SRB assay; format: functional; settings: OVCAR-8, 48 h; summary of the method: as §1
MKN-28 = experiment: Growth inhibition of human MKN28 cells after 48 hrs by SRB assay; format: functional; settings: MKN-28, 48 h; summary of the method: as §1
OVCAR-4 = experiment: Growth inhibition of human OVCAR4 cells after 48 hrs by SRB assay; format: functional; settings: OVCAR-4, 48 h; summary of the method: as §1
DU-145 = experiment: Growth inhibition of human DU145 cells after 48 hrs by SRB assay; format: functional; settings: DU-145, 48 h; summary of the method: as §1
SNB-78 = experiment: Growth inhibition of human SNB78 cells after 48 hrs by SRB assay; format: functional; settings: SNB-78, 48 h; summary of the method: as §1
SNB-75 = experiment: Growth inhibition of human SNB75 cells after 48 hrs by SRB assay; format: functional; settings: SNB-75, 48 h; summary of the method: as §1
ACHN = experiment: Growth inhibition of human ACHN cells after 48 hrs by SRB assay; format: functional; summary of the method: as §1
SF-295 = experiment: Growth inhibition of human SF295 cells after 48 hrs by SRB assay; format: functional; settings: SF-295, 48 h; summary of the method: as §1
HCT-116 = experiment: Growth inhibition of human HCT116 cells after 48 hrs by SRB assay; format: functional; settings: HCT-116, 48 h; summary of the method: as §1
HT-29 = experiment: Growth inhibition of human HT-29 cells after 48 hrs by SRB assay; format: functional; settings: HT-29, 48 h; summary of the method: as §1
NCI-H226 = experiment: Growth inhibition of human NCI-H226 cells after 48 hrs by SRB assay; format: functional; settings: NCI-H226, 48 h; summary of the method: as §1
KM12 = experiment: Growth inhibition of human KM12 cells after 48 hrs by SRB assay; format: functional; settings: KM12, 48 h; summary of the method: as §1
MKN-45 = experiment: Growth inhibition of human MKN45 cells after 48 hrs by SRB assay; format: functional; settings: MKN-45, 48 h; summary of the method: as §1
SF-268 = experiment: Growth inhibition of human SF268 cells after 48 hrs by SRB assay; format: functional; settings: SF-268, 48 h; summary of the method: as §1
MKN-74 = experiment: Growth inhibition of human MKN74 cells after 48 hrs by SRB assay; format: functional; settings: MKN-74, 48 h; summary of the method: as §1
[3] = Growth inhibition of human HBC4 cells after 48 hrs by SRB assay; format: functional; settings: HBC4, 48 h; summary of the method: as §1
[4] = Growth inhibition of human BSY1 cells after 48 hrs by SRB assay; format: functional; settings: BSY-1, 48 h; summary of the method: as §1
[5] = Growth inhibition of human MKN1 cells after 48 hrs by SRB assay; format: functional; settings: MKN-1, 48 h; summary of the method: as §1
[6] = Growth inhibition of human HBC5 cells after 48 hrs by SRB assay; format: functional; settings: HBC5, 48 h; summary of the method: as §1
OVCAR-3 = experiment: Growth inhibition of human OVCAR-3 cells after 48 hrs by SRB assay; format: functional; settings: OVCAR-3, 48 h; summary of the method: as §1
MCF7 = experiment: Growth inhibition of human MCF7 cells after 48 hrs by SRB assay; format: functional; settings: MCF7, 48 h; summary of the method: as §1
SF-539 = experiment: Growth inhibition of human SF539 cells after 48 hrs by SRB assay; format: functional; settings: SF-539, 48 h; summary of the method: as §1
DMS-273 = experiment: Growth inhibition of human DMS273 cells after 48 hrs by SRB assay; format: functional; settings: DMS-273, 48 h; summary of the method: as §1
NCI-H522 = experiment: Growth inhibition of human NCI-H522 cells after 48 hrs by SRB assay; format: functional; settings: NCI-H522, 48 h; summary of the method: as §1
DMS-114 = experiment: Growth inhibition of human DMS114 cells after 48 hrs by SRB assay; format: functional; settings: DMS-114, 48 h; summary of the method: as §1
[7] = Growth inhibition of human RXF631L cells after 48 hrs by SRB assay; format: functional; settings: RXF 631, 48 h; summary of the method: as §1
NCI-H23 = experiment: Growth inhibition of human NCI-H23 cells after 48 hrs by SRB assay; format: functional; settings: NCI-H23, 48 h; summary of the method: as §1
PC-3 = experiment: Growth inhibition of human PC3 cells after 48 hrs by SRB assay; format: functional; settings: PC-3, 48 h; summary of the method: as §1
OVCAR-5 = experiment: Growth inhibition of human OVCAR5 cells after 48 hrs by SRB assay; format: functional; settings: OVCAR-5, 48 h; summary of the method: as §1
A549 = experiment: Growth inhibition of human A549 cells after 48 hrs by SRB assay; format: functional; settings: A549, 48 h; summary of the method: as §1
LOX IMVI = experiment: Growth inhibition of human LOXIMVI cells after 48 hrs by SRB assay; format: functional; summary of the method: as §1
NCI-H460 = experiment: Growth inhibition of human NCI-H460 cells after 48 hrs by SRB assay; format: functional; settings: NCI-H460, 48 h; summary of the method: as §1
SK-OV-3 = experiment: Growth inhibition of human SKOV3 cells after 48 hrs by SRB assay; format: functional; settings: SK-OV-3, 48 h; summary of the method: as §1

## CC(C)C(=O)CC[C@@H](C)[C@H]1[C@@H](O)C[C@@]2(C)[C@@H]3CC[C@H]4C(C)(C)[C@@H](O[C@@H]5O[C@H](CO)[C@@H](O)[C@H](O)[C@H]5O[C@@H]5O[C@H](CO)[C@@H](O)[C@H](O[C@@H]6O[C@H](CO)[C@@H](O)[C@H](O)[C@H]6O)[C@H]5O)CC[C@@]45C[C@@]35C[C@H](O)[C@]12C
HL-60 [1]
  inhibition: inactive

## CC(C)C(=O)CC[C@@H](C)[C@H]1[C@@H](O)C[C@@]2(C)[C@@H]3CC[C@H]4C(C)(C)[C@@H](O[C@@H]5O[C@H](CO)[C@@H](O)[C@H](O)[C@H]5O[C@@H]5O[C@@H](C)[C@H](O)[C@@H](O)[C@H]5O)CC[C@@]45C[C@@]35C[C@H](O)[C@]12C
HL-60 [1]
  inhibition: inactive

## CC(C)C(=O)CC[C@@H](C)[C@H]1[C@@H](O)C[C@@]2(C)[C@@H]3CC[C@H]4C(C)(C)[C@@H](O[C@@H]5O[C@H](CO)[C@@H](O)[C@H](O)[C@H]5O[C@@H]5O[C@@H](C)[C@H](O)[C@@H](O[C@@H]6O[C@H](CO)[C@@H](O)[C@H](O)[C@H]6O)[C@H]5O)CC[C@@]45C[C@@]35C[C@H](O)[C@]12C
HL-60 [1]
  inhibition: inactive

## CC(C)C(=O)CC[C@@H](C)[C@H]1[C@@H](O)C[C@@]2(C)[C@@H]3CC[C@H]4C(C)(C)[C@@H](O[C@@H]5O[C@H](CO[C@@H]6O[C@H](CO)[C@@H](O)[C@H](O)[C@H]6O)[C@@H](O)[C@H](O)[C@H]5O)CC[C@@]45C[C@@]35C[C@H](O)[C@]12C
HL-60 [1]
  inhibition: inactive

## CC(C)C(=O)CC[C@@H](C)[C@H]1[C@@H](O)C[C@@]2(C)[C@@H]3CC[C@H]4C(C)(C)[C@@H](O[C@@H]5O[C@H](CO)[C@@H](O)[C@H](O)[C@H]5O)CC[C@@]45C[C@@]35C[C@H](O)[C@]12C
HL-60 [2]
  IC50: 9000 nM

## CC(C)C(=O)CC[C@@H](C)[C@H]1[C@@H](O)C[C@@]2(C)[C@@H]3CC[C@H]4C(C)(C)[C@@H](O[C@@H]5O[C@H](CO)[C@@H](O)[C@H](O)[C@H]5O[C@@H]5O[C@H](CO)[C@@H](O)[C@H](O)[C@H]5O)CC[C@@]45C[C@@]35C[C@H](O)[C@]12C
HL-60 [1]
  inhibition: inactive

## CC(C)C(=O)CC[C@@H](C)[C@H]1[C@@H](O)C[C@@]2(C)[C@@H]3CC[C@H]4C(C)(C)[C@@H](O)CC[C@@]45C[C@@]35C[C@H](O)[C@]12C
MKN-7
  GI50: 1910 nM
U-251
  GI50: 2190 nM
HCC 2998
  GI50: 16600 nM
HCT-15
  GI50: 3470 nM
St-4
  GI50: 2750 nM
MDA-MB-231
  GI50: 2000 nM
OVCAR-8
  GI50: 1550 nM
MKN-28
  GI50: 2040 nM
OVCAR-4
  GI50: 2400 nM
DU-145
  GI50: 2090 nM
SNB-78
  GI50: 5010 nM
SNB-75
  GI50: 3800 nM
ACHN
  GI50: 2000 nM
SF-295
  GI50: 2090 nM
HCT-116
  GI50: 2400 nM
HT-29
  GI50: 3310 nM
NCI-H226
  GI50: 2750 nM
KM12
  GI50: 6170 nM
MKN-45
  GI50: 64600 nM
SF-268
  GI50: 1380 nM
MKN-74
  GI50: 2190 nM
[3]
  GI50: 3160 nM
[4]
  GI50: 1950 nM
[5]
  GI50: 2570 nM
[6]
  GI50: 2880 nM
OVCAR-3
  GI50: 3240 nM
MCF7
  GI50: 3800 nM
SF-539
  GI50: 2140 nM
DMS-273
  GI50: 2090 nM
NCI-H522
  GI50: 2880 nM
DMS-114
  GI50: 1780 nM
[7]
  GI50: 1780 nM
HL-60 [2]
  IC50: 1800 nM
NCI-H23
  GI50: 3090 nM
PC-3
  GI50: 14800 nM
OVCAR-5
  GI50: 4790 nM
A549
  GI50: 2690 nM
LOX IMVI
  GI50: 1550 nM
NCI-H460
  GI50: 2240 nM
SK-OV-3
  GI50: 4790 nM
